The list is not random: actives were taken first. Their share in the collection is about 9.6%.
HCT116 PTEN-null: suppresses growth of cells with PTEN deletion | HCT116 PTEN-null viability, CellTiter-Glo, 60 h; active compounds read low | viability, % at 10 µM | 1.2% of 140,000 active | AID 827;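 active = viability at or below a set limit, 4 SD under the median of all tested compounds, cut at about 3.7% in these data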;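 note: PTEN knockout HCT116 line with beta catenin targeted HCT116 as companion control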
L major viab: inhibitors of Leishmania major promastigote growth; Leishmania major promastigotes, resazurin fluorescence viability; inhibition, % at 10 µM; 9% of 200,000 active; in the data active = inhibition above about 50%;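 note: promastigotes grown with compound for 44 hours at 28 °C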
PMI act satM6P: activators of human phosphomannose isomerase at near-saturating mannose 6-phosphate. activation factor at 20 µM. AID 1216. coupled PMI enzyme assay, resazurin fluorescence, 20 min; active compounds read high; 1 = untreated enzyme, 0 = substrate-free blank. 0.34% of 190,000 active;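 active = activation factor of 2 or more at 20 µM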
Target sequence (P34949 whole entry, looked up): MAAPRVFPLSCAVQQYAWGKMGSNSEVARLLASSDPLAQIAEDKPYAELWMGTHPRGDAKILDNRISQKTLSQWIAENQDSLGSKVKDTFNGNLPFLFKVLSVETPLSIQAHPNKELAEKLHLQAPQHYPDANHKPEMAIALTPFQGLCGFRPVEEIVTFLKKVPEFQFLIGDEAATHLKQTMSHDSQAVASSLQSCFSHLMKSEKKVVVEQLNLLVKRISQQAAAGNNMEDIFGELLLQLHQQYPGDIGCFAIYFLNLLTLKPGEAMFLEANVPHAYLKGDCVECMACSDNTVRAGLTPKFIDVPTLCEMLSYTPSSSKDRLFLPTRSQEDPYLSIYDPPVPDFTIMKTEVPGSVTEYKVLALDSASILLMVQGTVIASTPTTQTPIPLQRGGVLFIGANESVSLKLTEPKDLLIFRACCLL
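Test system: human phosphomannose isomerase with PGI, G6PDH, diaphorase coupling enzymes; Amount: PMI at 15 ng/mL final; Reagent: Mannose-6-phosphate 1.0 mM (near-saturating) plus 0.22 mM NADP+; Timing: 20 min, room temperature; Technique: resorufin fluorescence at Ex 544/Em 590 nm; Dosing: 20 µM single dose.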
PMI act: phosphomannose isomerase (human) activation; activation factor at 20 µM; purified human PMI, coupled resazurin fluorescence, 20 min; active compounds read high; 1 = vehicle control, 0 substrate-free wells; 0.005% of 190,000 active;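 active = activation factor of 2 or more at 20 µM, relative to plate controls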
HCT116 bCat-KO: beta-catenin-lacking colon tumor cell growth suppression; HCT116 beta-catenin knockout viability, CellTiter-Glo, 60 h; active compounds read low; viability, % at 10 µM; 1.5% of 140,000 active; AID 818;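 active = viability at or under a set limit, the compound median less 4 SD, cut at about 6% in these data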;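 note: 0% = Hyamine 1622 control at 20 µM and 100% = untreated cell control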
L major 1uM: blocks Leishmania major promastigote growth at 1 uM, repeat screen; inhibition, % at 1 µM; L. major promastigote growth, resazurin fluorescence, 48 h; AID 1258; shares compounds with L major viab; 13% of 1,100 active;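 active = inhibition above about 50% in both repeat tests, limit read from the data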
* hit, by the source's call; ? = inconclusive; / = no result shown.

SMILES	HCT116 PTEN-null	L major viab	PMI act satM6P	PMI act	HCT116 bCat-KO	L major 1uM
Nc1cccc2nc3ccccc3cc12	3.2*	101*	0.9	0.9	4.0*	79*
CCOc1ccc(NC(=O)c2cn(-c3ccc(OCC)cc3)c(=O)c3cc(OC)c(OC)cc23)cc1	95	89*	0.8	0.8	101	-9
COC(=O)COc1ccc(S(=O)(=O)Nc2cc([N+](=O)[O-])ccc2C)cc1	/	-1	1	1.1	/	/
Cc1cc(C)c(S(=O)(=O)Nc2ccnc(-c3cccnc3)n2)c(C)c1	/	-10	1.2	1.3	/	/
CC(C)=CCCC(C)CN(C)CCc1ccccn1 (stereo not given)	86	83*	1	1	81	-6
CC(C)CC(=O)OC1C(N2CCOCC2)c2c(ccc(/C=C/C(=O)N3CCOCC3)c2O)OC1(C)C (stereo not given)	85	90*	1	0.9	95	-16
Cc1c(Br)c([N+](=O)[O-])nn1CCCC(=O)Nc1sc2c(c1C#N)CCC2	96	82*	0.8	0.6	88	-3
COc1ccc(C(=O)/C=C/c2cccs2)c(OC(=O)N2CCOCC2)c1	32	41	1	1	45	/
Cc1cc(C(=O)CCl)c(C)n1Cc1ccco1	/	100*	1	1.2	/	93*
Cc1ccc(S(=O)(=O)N2CCC(C(=O)N3CCN(Cc4ccccc4)CC3)CC2)cc1	87	-5	0.9	0.9	85	/
c1ccc(C(c2ccccc2)c2nc(-c3cccnc3)no2)cc1	88	68*	0.9	1	86	-10
COc1ccc(C(=O)NNC(=O)CSc2nnc(C)n2CC2CCCO2)cc1 (stereo not given)	/	-7	0.9	0.9	/	/
C=C(C)c1cccc(C(C)(C)NC(=O)N(C)C2CCN(C)CC2)c1	/	98*	1	1	/	2
N=C(N)SCc1cn(-c2ccccc2)nc1-c1ccc(Br)cc1	/	101*	1	0.9	/	79*
COc1ccc(CCN=C(N)NS(=O)(=O)c2ccc3ccccc3c2)cc1	68	2	1	0.9	76	/
CCOc1ccc2cc(/C=C/C(=O)c3ccco3)c(Cl)nc2c1	7	64*	1.1	1.1	8	/
Cc1cc(C)c2ccc3c(C)c(C)nc3c2[nH]1	/	56*	1	1	/	40
CCCCCCCCC/C(=N\O)c1ccccn1	7	87*	1	1	3.4*	5
Clc1ccccc1C(c1ccccc1)(c1ccccc1)n1ccnc1	/	100*	1	1.1	/	88*
CC(C)(C)c1cc(C(=O)N/N=C/c2ccc(F)cc2)n(-c2ccccc2)n1	75	30	0.8	0.8	75	/
CS(=O)(=O)N1CCN(c2ccccc2NC(=O)c2ccc(Cl)cc2)CC1	86	-8	1	1	92	/
FC(F)(F)c1nc2ccccc2n2c(-c3c(Cl)cccc3Cl)nnc12	87	57*	1	0.9	93	-5
CCN(CC)c1nc(C)nc2c1cnn2CCc1ccccc1	84	5	1	1	78	/
CC(C)(O)C#Cc1ccc(CN2CCN(C3CCCC3)C(CCO)C2)cc1 (stereo not given)	/	-3	0.9	0.9	/	/
Cc1cc(C)cc(OCC(=O)Nc2ccc3c(c2)OCO3)c1	/	62*	0.7	0.8	/	17
SMILES	HCT116 PTEN-null	L major viab	PMI act satM6P	PMI act	HCT116 bCat-KO	L major 1uM
Cc1ccc(CN2CCN(C3CSCCSC3)CC2CCO)cc1 (stereo not given)	/	5	0.9	0.9	/	/
COc1ccc(OC)c2[nH]c(=O)c(CCNC(=O)c3ccc(S(=O)(=O)N4CCCC4)cc3)cc12	88	67*	0.8	0.8	86	-9
Cc1cc(C)cc(N=Cc2ccc([N+](=O)[O-])s2)c1	1.8*	100*	0.6	0.8	1.9*	13
Cc1ccc(N(CC(O)CON=C2c3ccccc3-c3ccccc32)S(C)(=O)=O)cc1 (stereo not given)	15	100*	0.9	0.8	19	?
CCC1(C)N(O)C(C)(C)C(c2ccc(F)cc2)=[N+]1[O-] (stereo not given)	92	5	1.1	1.1	87	/
COc1ccc(NS(=O)(=O)c2cc(NC(=O)c3nc4nc(C)cc(C)n4n3)ccc2C)cc1	/	72*	1	0.9	/	10
OC(COCC1COc2ccccc2O1)CN1CCc2ccccc2C1 (stereo not given)	75	99*	1.1	1.1	87	2
CCOC(=O)Cc1csc(NC(=O)C(NC(=O)C2CCCCC2)C(C)C)n1 (stereo not given)	/	7	1	1	/	/
COc1cccc(NC(=O)CN2CCN(c3ccc(F)cc3)CC2)c1	90	8	0.9	0.9	100	/
COc1ccccc1N1CCN(C2CCN(C(=O)c3cccc(F)c3)CC2)CC1	91	82*	1	1	95	-17
CCOC(=O)C1CCN(Cc2cc(C(C)(C)C)c(O)c(C(C)(C)C)c2)CC1	/	42	0.8	1	/	/
Cc1ccc(C)c(NC2=C(Cl)C(=O)OC2OC(C)C)c1 (stereo not given)	/	9	1	1	/	/
CCCCOc1ccc(C(=O)Nn2cnnc2)cc1	92	-1	1	1.1	95	/
c1ccc(CC(Nc2ccccn2)c2ccccc2)cc1 (stereo not given)	/	43	0.9	0.9	/	/
CC(=O)C1=C(c2cccc([N+](=O)[O-])c2)N(C(C)=O)n2c(C)nnc2S1	/	35	1.1	1.1	/	/
COc1ccc(NS(=O)(=O)c2cc(C)ccc2NC(=O)c2cc(C)oc2C)cc1	12	52*	1	1	11	19
O=C(NCC(=O)N(Cc1ccccc1)C(C(=O)NC1CCCC1)c1ccncc1)c1ccco1 (stereo not given)	93	-3	1.3	1.3	95	/
OCCC1CN(Cc2cnc(-c3ccc(Cl)cc3)nc2)CCN1C1CCCCC1 (stereo not given)	/	87*	1	1	/	12
COc1ccc(CCN(C(=O)c2ccccc2)C2=CC3CCC(C2)N3C)cc1OC (stereo not given)	98	-3	1	1.1	94	/
Cc1nn(-c2ccccn2)c2c1C(=O)C(Br)CC2 (stereo not given)	/	100*	0.3	0.3	/	85*
OC(COCc1cccs1)CN1CCCCCC1 (stereo not given)	99	-1	0.9	0.9	91	/
CCOC(=O)c1sc(NN=C(C(=O)OC)C(=O)OC)c(C(=O)OCC)c1C	55	-2	1	1	75	/
COc1ccc(CN2CCC(CO)(Cc3ccccc3)CC2)cc1Cn1cccn1	/	6	1	1	/	/
CC12CCC(C(=O)NCc3ccccc3Cl)(CC1=O)C2(C)C (stereo not given)	/	-1	0.9	0.9	/	/
COc1ccc(OC)c(S(=O)(=O)Nc2ccc(Oc3ccccc3)cc2)c1	71	67*	0.8	0.8	85	-11
O=C(c1ccco1)N1CCN(S(=O)(=O)c2cccc([N+](=O)[O-])c2)CC1	/	-4	0.9	1.1	/	/
NC(=S)NCc1cccnc1	/	3	1	0.9	/	/
